ChEMBL document CHEMBL1781932 (J Med Chem, 2011)
Converted amounts (≈) assume the structure as drawn.

Tests used:
Staphylococcus aureus [1] = assay: Antimicrobial activity against tetracycline-susceptible Staphylococcus aureus isolate 101 by CLSI dilution method; format: functional
Streptococcus pneumoniae [2] = assay: Antimicrobial activity against tetracycline-susceptible Streptococcus pneumoniae isolate 106 by CLSI dilution method; format: functional
Outline: (§1)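 Broth microdilution per CLSI in fresh cation-adjusted Mueller Hinton broth, kept at 4 °C before testing, with defibrinated horse blood added as appropriate. Strains were from ATCC. MIC in µg/mL. Runs were accepted when comparator antibiotics against ATCC quality-control strains fell within recommended ranges.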

Klebsiella pneumoniae [3] = assay: Antimicrobial activity against tetracycline-resistant Klebsiella pneumoniae isolate 153 harboring tetA gene by CLSI dilution method; format: functional
[4] = AUC (0 to infinity) in Sprague-Dawley rat at 1 mg/kg, iv administered as single dose measured after 24 to 48 hrs; format: ADME, organism-based; design: time infinity, dose 1 mg/kg, route intravenous; conditions: plasma
Outline: (§2)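 Sprague-Dawley rats (n = 3) were fasted overnight (minimum 12 h) and given a single dose, iv 1 mg/kg or oral 10 mg/kg, in sterile water. Samples were taken over 24–48 h. PK parameters came from noncompartmental analysis.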

[5] = Cmax in Sprague-Dawley rat at 1 mg/kg, iv administered as single dose measured after 24 to 48 hrs; format: ADME, organism-based; design: dose 1 mg/kg, route intravenous; conditions: in vivo; outline: as §2
Escherichia coli [6] = assay: Antimicrobial activity against tetracycline-resistant Escherichia coli isolate 155 harboring tetA gene by CLSI dilution method; format: functional
Streptococcus pneumoniae [7] = assay: Antimicrobial activity against tetracycline-resistant Streptococcus pneumoniae isolate 160 harboring tetM gene by CLSI dilution method; format: functional
Staphylococcus aureus [8] = assay: Antimicrobial activity against tetracycline-susceptible Staphylococcus aureus Smith isolate 100 infected in iv dosed mouse systemic infection model assessed as survival of mouse administered 60 mins post infection measured up to 48 hrs; format: functional; conditions: Smith isolate 100, iv, read-out: PD50
Outline: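 Mouse septicemia model with S. aureus ATCC 13709 mixed with 5% mucin, given intraperitoneally at 2.1×10^6 cfu/mouse. Compound was dosed intravenously 60 min after infection at 0.3–30 mg/kg in sterile water, 6 mice/dose group, with untreated infection controls. Survival was followed over 48 h. PD50 was derived by Probit analysis with 95% CI.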

Staphylococcus aureus [9] = assay: Antimicrobial activity against tetracycline-resistant Staphylococcus aureus isolate 158 harboring tetK gene by CLSI dilution method; format: functional
[10] = Clearance in Sprague-Dawley rat at 1 mg/kg, iv administered as single dose measured after 24 to 48 hrs; format: ADME, organism-based; design: dose 1 mg/kg, route intravenous; conditions: in vivo; outline: as §2
Enterobacter cloacae = assay: Antimicrobial activity against tetracycline-susceptible Enterobacter cloacae isolate 108 by CLSI dilution method; format: functional; outline: as §1
Pseudomonas aeruginosa = assay: Antimicrobial activity against tetracycline-susceptible Pseudomonas aeruginosa isolate 111 by CLSI dilution method; format: functional; outline: as §1
Acinetobacter baumannii = assay: Antimicrobial activity against tetracycline-susceptible Acinetobacter baumannii isolate 110 by CLSI dilution method; format: functional; outline: as §1
Enterococcus faecalis [11] = assay: Antimicrobial activity against tetracycline-resistant Enterococcus faecalis isolate 159 harboring […] gene by CLSI dilution method; format: functional
Staphylococcus aureus [12] = assay: Antimicrobial activity against methicillin-, tetracycline-resistant Staphylococcus aureus isolate 161 harboring tetM gene by CLSI dilution method; format: functional
Enterococcus faecalis [13] = assay: Antimicrobial activity against tetracycline-susceptible Enterococcus faecalis isolate 103 by CLSI dilution method; format: functional; outline: as §1
[14] = Apparent volume of distribution in Sprague-Dawley rat at 1 mg/kg, iv administered as single dose measured after 24 to 48 hrs; conditions: in vivo
[15] = Elimination half life in Sprague-Dawley rat at 1 mg/kg, iv administered as single dose; format: ADME, organism-based; design: dose 1 mg/kg, route intravenous; conditions: in vivo, read-out: beta t1/2 (converted); outline: as §2
Escherichia coli [16] = assay: Antimicrobial activity against tetracycline-susceptible Escherichia coli isolate 107 by CLSI dilution method; format: functional; outline: as §1
Klebsiella pneumoniae [17] = assay: Antimicrobial activity against tetracycline-susceptible Klebsiella pneumoniae isolate 109 by CLSI dilution method; format: functional; outline: as §1
Staphylococcus aureus [18] = assay: Antimicrobial activity against tetracycline-susceptible Staphylococcus aureus Smith isolate 100 by CLSI dilution method; format: functional
Rattus norvegicus = assay: Oral bioavailability in Sprague-Dawley rat at 10 mg/kg administered as single dose; format: ADME, organism-based; conditions: in vivo; outline: as §2

Row | SMILES | MIC (Staphylococcus aureus [1]) [µg/mL] | MIC (Streptococcus pneumoniae [2]) [µg/mL] | MIC (Klebsiella pneumoniae [3]) [µg/mL] | AUC(0-inf) [4] [ng·h/mL] | Cmax [5] [ng/mL] | MIC (Escherichia coli [6]) [µg/mL] | MIC (Streptococcus pneumoniae [7]) [µg/mL] | ED50 (Staphylococcus aureus [8]) [mg/kg] | MIC (Staphylococcus aureus [9]) [µg/mL] | clearance [10] [mL/min/kg] | MIC (Enterobacter cloacae) [µg/mL] | MIC (Pseudomonas aeruginosa) [µg/mL] | MIC (Acinetobacter baumannii) [µg/mL] | MIC (Enterococcus faecalis [11]) [µg/mL] | MIC (Staphylococcus aureus [12]) [µg/mL] | MIC (Enterococcus faecalis [13]) [µg/mL] | Vd [14] [L/kg] | half-life [15] [h] | MIC (Escherichia coli [16]) [µg/mL] | MIC (Klebsiella pneumoniae [17]) [µg/mL] | further results
1 | CN(C)[C@@H]1C(O)=C(C(N)=O)C(=O)[C@@]2(O)C(O)=C3C(=O)c4c(c(F)c5ccc(CN6CCC6)cc5c4O)C[C@H]3C[C@@H]12 | 0.25 (≈ 0.453 µM) | 0.0625 (≈ 0.113 µM) | 4 (≈ 7.25 µM) | 354 | 73 | 4 (≈ 7.25 µM) | 0.125 (≈ 0.227 µM) | 0.3 | 0.25 (≈ 0.453 µM) | 52.4 | 2 (≈ 3.63 µM) | 32 (≈ 58 µM) | 0.5 (≈ 0.907 µM) | 2 (≈ 3.63 µM) | 1 (≈ 1.81 µM) | 0.25 (≈ 0.453 µM) | 41.9 | 8.01 | 1 (≈ 1.81 µM) | 2 (≈ 3.63 µM) | 
2 | COCCNCc1ccc2cc3c(c(O)c2c1)C(=O)C1=C(O)[C@]2(O)C(=O)C(C(N)=O)=C(O)[C@@H](N(C)C)[C@@H]2C[C@@H]1C3 | 0.25 (≈ 0.453 µM) | 0.0156 (≈ 0.0283 µM) | 8 (≈ 14.5 µM) | 1980 | 633 | 8 (≈ 14.5 µM) | 0.5 (≈ 0.906 µM) | 0.43 | 0.5 (≈ 0.906 µM) | 8.43 | 2 (≈ 3.63 µM) | 32 (≈ 58 µM) | 1 (≈ 1.81 µM) | 8 (≈ 14.5 µM) | 4 (≈ 7.25 µM) | 0.5 (≈ 0.906 µM) | 3.78 | 5.19 | 1 (≈ 1.81 µM) | 4 (≈ 7.25 µM) | MIC (Staphylococcus aureus [18]): 1 µg/mL (≈ 1.81 µM); F (Rattus norvegicus): 2.8%
3 | CN(C)[C@@H]1C(O)=C(C(N)=O)C(=O)[C@@]2(O)C(O)=C3C(=O)c4c(c(F)c5ccc(CN6CC(F)C6)cc5c4O)C[C@H]3C[C@@H]12 | 0.5 (≈ 0.878 µM) | 0.25 (≈ 0.439 µM) | 8 (≈ 14 µM) | 1040 | 358 | 8 (≈ 14 µM) |  |  | 0.25 (≈ 0.439 µM) | 16.1 | 8 (≈ 14 µM) | > 32 | 1 (≈ 1.76 µM) | 1 (≈ 1.76 µM) | 1 (≈ 1.76 µM) | 0.25 (≈ 0.439 µM) | 3.06 | 2.22 | 4 (≈ 7.02 µM) | 4 (≈ 7.02 µM) | MIC (Staphylococcus aureus [18]): 1 µg/mL (≈ 1.76 µM); F (Rattus norvegicus): 16.7%
4 | CN(C)c1cc(NC(=O)CNC(C)(C)C)c(O)c2c1C[C@H]1C[C@H]3[C@H](N(C)C)C(O)=C(C(N)=O)C(=O)[C@@]3(O)C(O)=C1C2=O [TIGECYCLINE] | 0.0625 (≈ 0.107 µM) | 0.0156 (≈ 0.0266 µM) | 1 (≈ 1.71 µM) | 1050 | 428 | 0.5 (≈ 0.854 µM) | 0.0156 (≈ 0.0266 µM) | 0.35 | 0.0625 (≈ 0.107 µM) |  | 0.25 (≈ 0.427 µM) | 8 (≈ 13.7 µM) | 0.25 (≈ 0.427 µM) | 0.0625 (≈ 0.107 µM) | 0.125 (≈ 0.213 µM) | 0.0313 (≈ 0.0534 µM) |  | 4.6 | 0.0313 (≈ 0.0534 µM) | 0.125 (≈ 0.213 µM) | MIC (Staphylococcus aureus [18]): 0.0625 µg/mL (≈ 0.107 µM)
5 | COc1c2c(c(O)c3cc(CNCC(C)C)ccc13)C(=O)C1=C(O)[C@]3(O)C(=O)C(C(N)=O)=C(O)[C@@H](N(C)C)[C@@H]3C[C@@H]1C2 |  | 0.0156 (≈ 0.0269 µM) | 8 (≈ 13.8 µM) | 815 | 414 | 4 (≈ 6.9 µM) | 0.125 (≈ 0.216 µM) | < 0.3 | 0.016 (≈ 0.0276 µM) | 20.5 | 2 (≈ 3.45 µM) | 16 (≈ 27.6 µM) | 0.25 (≈ 0.431 µM) | 2 (≈ 3.45 µM) | 2 (≈ 3.45 µM) | 0.0625 (≈ 0.108 µM) | 9.6 | 5.4 | 1 (≈ 1.73 µM) | 1 (≈ 1.73 µM) | MIC (Staphylococcus aureus [18]): 0.5 µg/mL (≈ 0.863 µM); F (Rattus norvegicus): 2.7%
6 | COc1c2c(c(O)c3cc(CNC4CC4)ccc13)C(=O)C1=C(O)[C@]3(O)C(=O)C(C(N)=O)=C(O)[C@@H](N(C)C)[C@@H]3C[C@@H]1C2 | 0.0625 (≈ 0.111 µM) | 0.0156 (≈ 0.0277 µM) | 8 (≈ 14.2 µM) | 385 | 124 | 8 (≈ 14.2 µM) | 0.125 (≈ 0.222 µM) | 0.6 | 0.0313 (≈ 0.0555 µM) | 45.4 | 4 (≈ 7.1 µM) | 16 (≈ 28.4 µM) | 0.25 (≈ 0.444 µM) | 2 (≈ 3.55 µM) | 2 (≈ 3.55 µM) | 0.0625 (≈ 0.111 µM) | 8.4 | 2.17 | 0.5 (≈ 0.887 µM) | 2 (≈ 3.55 µM) | MIC (Staphylococcus aureus [18]): 0.25 µg/mL (≈ 0.444 µM); F (Rattus norvegicus): 12.5%
